# Experimental data from different studies.
# Target: Myosin light chain kinase (MYLK3, Homo sapiens, UniProt Q32MK0)
# Sequence (Q32MK0 1-819, as in one of the studies): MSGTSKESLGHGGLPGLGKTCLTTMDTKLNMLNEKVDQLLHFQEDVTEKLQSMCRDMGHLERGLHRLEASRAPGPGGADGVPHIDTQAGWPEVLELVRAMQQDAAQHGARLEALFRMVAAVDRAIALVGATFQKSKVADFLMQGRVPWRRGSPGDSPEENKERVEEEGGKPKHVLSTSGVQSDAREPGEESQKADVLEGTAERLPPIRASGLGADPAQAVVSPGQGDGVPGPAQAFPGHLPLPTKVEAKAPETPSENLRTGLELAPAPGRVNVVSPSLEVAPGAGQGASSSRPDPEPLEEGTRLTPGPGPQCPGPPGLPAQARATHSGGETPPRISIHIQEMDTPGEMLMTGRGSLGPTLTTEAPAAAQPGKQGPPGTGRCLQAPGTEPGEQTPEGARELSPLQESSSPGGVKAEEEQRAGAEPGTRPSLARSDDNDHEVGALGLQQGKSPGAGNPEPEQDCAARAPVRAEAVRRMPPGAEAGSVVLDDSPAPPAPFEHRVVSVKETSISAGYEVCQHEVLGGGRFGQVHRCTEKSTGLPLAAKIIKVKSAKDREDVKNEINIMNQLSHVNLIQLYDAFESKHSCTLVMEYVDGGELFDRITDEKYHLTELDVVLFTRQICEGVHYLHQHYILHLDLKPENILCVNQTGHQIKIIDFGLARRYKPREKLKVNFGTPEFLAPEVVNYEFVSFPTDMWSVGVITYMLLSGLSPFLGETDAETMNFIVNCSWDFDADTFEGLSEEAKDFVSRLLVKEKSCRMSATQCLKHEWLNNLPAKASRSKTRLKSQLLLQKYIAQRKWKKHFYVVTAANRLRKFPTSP
Structure (SMILES),assay,setting,quantity,value
N#CC1(c2ccccn2)CCN(Cc2cc(C(=O)O)c(=O)n3ccccc23)CC1,"cell-free assay, competition with immobilised ligand",1 µM,remaining binding,87%
COc1ncccc1-c1cnn2ccc(N3CCN(C(=O)OC(C)C)CC3)nc12,"binding, competition with immobilised ligand",1 µM,remaining binding,100%
Cn1cncc1[C@](O)(COc1ccc(C#N)cc1-c1ccc(OC(F)(F)F)cc1)c1ccc(C#N)cc1,"cell-free assay, competition with immobilised ligand",1 µM,remaining binding,100%
Cn1cc(-c2cccc(N3CCc4c(sc5c4CC(C)(C)C5)C3=O)c2CO)cc(Nc2ccncn2)c1=O,"enzyme activity, inhibitor",1 µM,inhibition,-8%
COc1cc(Nc2ncc(F)c(Nc3ccc4c(n3)NC(=O)C(C)(C)O4)n2)cc(OC)c1OC,"binding, competition with immobilised ligand",10 µM,inhibition,30%
Nc1ncc(-c2nc(N3CCOCC3)nc(N3CCOCC3)n2)c(C(F)F)n1,"binding, competition with immobilised ligand",10 µM,remaining binding,84%
Cn1cc(-c2cc(F)cc(N3CCn4c(cc5c4CCCC5)C3=O)c2CO)cc(Nc2ccc(N3CCN(C4COC4)CC3)cn2)c1=O,"enzyme activity, inhibitor",0.1 µM,inhibition,-5%
Cc1nn(C)cc1-c1nc2c(N3CCN(Cc4ccc(Cl)cc4)CC3)c(Cl)cnc2[nH]1,"binding, competition with immobilised ligand",1 µM,remaining binding,100%
